# Bioassay records from PubChem.
# Hits are enriched below; roughly 2.3% of the tested compounds scored in any of these assays.
# ABCB1 block: ABCB1 efflux pump inhibitors, primary screen, cell-based, multiplex, flow cytometry, ABCG2 counter-screen. CCRF-Adr cells, JC-1 efflux. inhibition, % at 6.6 µM. 0.067% of 190,000 active; in the data active = inhibition above about 40%;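 note: 0% = vehicle and 100% = reference inhibitor; higher value means more JC-1 retained so stronger ABCB1 efflux block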
# Target sequence (P08183 whole entry, looked up): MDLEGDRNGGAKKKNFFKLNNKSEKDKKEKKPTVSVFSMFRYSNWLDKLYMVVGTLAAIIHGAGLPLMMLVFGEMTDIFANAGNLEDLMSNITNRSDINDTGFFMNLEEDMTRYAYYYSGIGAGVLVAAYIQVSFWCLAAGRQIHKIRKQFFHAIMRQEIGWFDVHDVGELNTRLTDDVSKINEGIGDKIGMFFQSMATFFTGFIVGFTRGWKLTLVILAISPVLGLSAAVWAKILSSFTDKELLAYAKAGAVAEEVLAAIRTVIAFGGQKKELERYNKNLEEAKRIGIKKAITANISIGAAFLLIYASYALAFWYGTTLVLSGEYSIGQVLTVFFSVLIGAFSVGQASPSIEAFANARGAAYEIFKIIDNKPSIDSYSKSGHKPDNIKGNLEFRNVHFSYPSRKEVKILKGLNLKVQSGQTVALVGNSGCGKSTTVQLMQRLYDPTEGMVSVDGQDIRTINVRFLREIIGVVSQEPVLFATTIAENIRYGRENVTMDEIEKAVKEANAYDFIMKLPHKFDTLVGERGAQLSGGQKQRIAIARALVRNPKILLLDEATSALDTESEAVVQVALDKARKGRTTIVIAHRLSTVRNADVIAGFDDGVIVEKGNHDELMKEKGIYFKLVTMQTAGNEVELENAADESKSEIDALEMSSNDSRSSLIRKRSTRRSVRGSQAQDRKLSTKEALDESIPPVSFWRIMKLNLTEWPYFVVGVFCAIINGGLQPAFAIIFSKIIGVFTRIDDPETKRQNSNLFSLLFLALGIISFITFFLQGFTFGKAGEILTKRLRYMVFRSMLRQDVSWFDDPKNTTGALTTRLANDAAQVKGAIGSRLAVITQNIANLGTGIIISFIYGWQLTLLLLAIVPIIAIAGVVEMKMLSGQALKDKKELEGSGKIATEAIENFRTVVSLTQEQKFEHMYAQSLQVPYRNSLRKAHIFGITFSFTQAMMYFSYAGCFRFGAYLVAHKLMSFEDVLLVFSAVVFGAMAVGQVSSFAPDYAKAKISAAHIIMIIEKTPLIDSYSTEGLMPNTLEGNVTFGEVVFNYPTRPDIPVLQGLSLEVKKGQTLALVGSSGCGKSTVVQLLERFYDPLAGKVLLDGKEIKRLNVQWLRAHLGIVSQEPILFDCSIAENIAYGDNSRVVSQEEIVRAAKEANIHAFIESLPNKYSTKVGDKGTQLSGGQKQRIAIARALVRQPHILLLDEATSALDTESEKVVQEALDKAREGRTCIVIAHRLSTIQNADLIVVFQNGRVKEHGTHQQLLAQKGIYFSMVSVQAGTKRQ
# ABCG2 inh: ABCG2 efflux pump inhibitors, primary screen, multiplex with ABCB1, IgMXP3 cells, flow cytometry | JC-1 efflux | inhibition, % at 6.6 µM | 0.1% of 190,000 active | AID 1325, 2008;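 active = inhibition above 80%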;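 note: 0% = DMSO and 100% = nicardipine control wells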
#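 Test system: ABCG2 IgMXP3 and barcoded ABCB1 CCRF-Adr cell mix; Schedule: cells with compound and JC-1, 10 min at 25 °C, rotating, no wash; Technique: flow cytometry of retained JC-1 fluorescence; Measure: % inhibition of efflux relative to nicardipine and DMSO; Controls: nicardipine high and DMSO low controls.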
# MEKK2 WT-MEK5: modulators of MEK5 binding to wildtype MEKK2, primary screen, biochemical, multiplex bead flow cytometry, Alexa488-MEK5; 1.1% of 290,000 active; binding response (% of control), % at 10 µM; AID 1531, 2009; Alexa488-MEK5 binding to MEKK2 WT; actives lie on both sides; in the data active = binding response below about 67% or above about 130%
# MEKK3 PB1 HTS: modulators of MEKK3-MEK5 PB1 binding, primary screen, biochemical, wildtype MEKK3, multiplex bead flow cytometry, Alexa488-MEK5 | Mitogen-activated protein kinase kinase kinase 3 (Homo sapiens), Q99759 | bead-based flow cytometry, Alexa488-MEK5 binding to MEKK3; actives lie on both sides; 0 = blocked by unlabeled MEK5, 100 = vehicle | binding response (% of control), % at 10 µM | 1.4% of 290,000 active | AID 1529, 2009;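 active = binding response more than 3 SD above or below the average of its plate-row segment, actives on both sides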;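 note: Alexa488 bead fluorescence after subtracting the streptavidin-only scavenger bead signal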
# MEKK2 mut-MEK5: MEK5 binding signal on mutant MEKK2 PB1, primary screen, biochemical, multiplex bead flow cytometry, Alexa488-MEK5. Alexa488-MEK5 binding to MEKK2 mutant. percent response, % at 10 µM. 0.35% of 290,000 active; in the data active = percent response above about 24%, passing the limit was not always enough
# MEKK2wt confirm: modulators of MEK5 binding to wildtype MEKK2, confirmation, biochemical, single concentration, multiplex bead flow cytometry; Alexa488-MEK5 binding to MEKK2 WT; actives lie on both sides; AID 1892, 2009; binding response (% of control), % at 10 µM; 2.4% of 5,900 active; shares compounds with MEKK3 PB1 HTS; in the data active = binding response below about 16% or above about 210%; inactive = in between
# MEKK2mut confirm: mutant MEKK2 PB1-MEK5 binding signal retest – biochemical, single concentration, multiplex bead flow cytometry, confirmation; shares compounds with MEKK3 PB1 HTS; Alexa488-MEK5 binding to MEKK2 mutant; percent response, % at 10 µM; 2% of 5,900 active; in the data active = percent response mostly above about 71%, no sharp cut-off; inactive = mostly below about 38%;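 note: higher means compound restores mutant binding toward wildtype level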
# MEKK3-MEK5 inh: MEKK3 wild-type PB1 binding to MEK5, inhibitors, confirmation, biochemical, bead multiplex flow cytometry, single concentration, wildtype; binding response (% of control), % at 10 µM; Alexa488-MEK5 binding to MEKK3; active compounds read low; 1.8% of 5,900 active; AID 1894, 2009; shares compounds with MEKK3 PB1 HTS;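 active = binding response below 72% of control, or above a set upper limit, though filed actives all read lower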;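 note: 100% = DMSO only wells and 0% = binding blocked by excess unlabeled MEK5; lower values mean stronger disruption of MEK5 binding to MEKK3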
# * = called active by the depositor; · = no result given; [ ] = dose if it differs, or a comment.
SMILES,ABCB1 block,ABCG2 inh,MEKK2 WT-MEK5,MEKK3 PB1 HTS,MEKK2 mut-MEK5,MEKK2wt confirm,MEKK2mut confirm,MEKK3-MEK5 inh
CNc1nc(Cl)c(SC)c(NC2CCCCC2)n1,0,0,124,148*,6,100,-3,100
COc1ccc(C(=O)/C=C/Nc2ccc([N+](=O)[O-])cc2)cc1,0,13,91,70*[inhibitor],-1,101,2,103
COc1cccc(-c2nc(CS(=O)(=O)CC(=O)N3CCc4ccccc4C3)c(C)o2)c1,0,3,-3.0*[inhibitor],1.0*[inhibitor],-19,101,1,103
CCc1cc2cc(C)ccc2nc1SCC(=O)Nc1cc(C)on1,0,2,95,128*,2,104,4,104
O=C(CSc1nc2ccc(Nc3nc(N4CCOCC4)nc(N4CCOCC4)n3)cc2s1)Nc1ccccc1F,·,·,94,99,-5,·,·,·
Cc1ccc(C)c(NS(=O)(=O)c2ccccc2C)c1,·,·,101,100,-2,·,·,·
NC1=NC[C@H](c2ccccc2)N1CCCCC1CCCCC1,·,·,146*,111,11,124,12,105
Fc1ccccc1/C=C/c1ccc2ccccc2n1,1,23,108,130*,5,101,-4,99
Clc1ccc2nc(N3CCNCC3)nc(-c3ccccc3)c2c1,1,7,152*,103,32,108,0,102
COc1cc(NC(=O)C2CCCO2)c(OC)cc1Cl (configuration not stated),2,8,103,82*[inhibitor],0,103,0,103
COc1ccc(CCNc2nc(C)nc3c2nnn3Cc2ccccc2)cc1OC,·,·,106,107,5,·,·,·
COc1ccc(OC)c(-c2csc(NC(=O)CSc3ccc([N+](=O)[O-])cc3)n2)c1,0,-1,110,141*,0,103,-3,102
CC(=O)Nc1ccc(S(=O)(=O)N2CCCC(C(=O)N3CCN(c4ccccc4)CC3)C2)cc1 (configuration not stated),·,·,107,103,9,·,·,·
Cc1cc(C)n(C(=O)CNC(=O)/C=C/c2ccccc2)n1,0,2,84,94,-15,·,·,·
COc1cc(/C=C2/SC(=S)N(Cc3ccccc3)C2=O)ccc1OCC(=O)O,·,·,81,99,-1,·,·,·
COc1cc(/C=c2\sc3nc(=O)c(-c4ccccc4)nn3c2=O)ccc1OCCC(C)C,-1,-5,97,140*,-1,99,1,103
O=[N+]([O-])c1ccc(/C=N/Nc2ccc3ccccc3c2)o1,2,4,2.0*[inhibitor],88,-2,103,1,100
CCN(CC)c1ccc(C=C(c2nnnn2-c2ccc(C)cc2)c2nnnn2-c2ccc(C)cc2)cc1,1,0,102,131*,1,95,2,104
Nc1ccc(O)c(-c2nc3ccccc3s2)c1,-1,-10,97,94,0,·,·,·
CCOCCc1nnc(NC(=O)C2CCN(C(=O)c3ccco3)CC2)s1,·,·,103,102,3,·,·,·
Cc1cc(NC(=O)CCN2CCN(C/C=C/c3ccccc3)CC2)ccc1Br,·,·,149*,112,18,152,20,109
Cc1nn(-c2ccccc2)c(C)c1C(=O)OCc1ccc(C#N)cc1,·,·,109,106,2,·,·,·
CCN(CC)CCN(C(=O)c1ccc(S(=O)(=O)N(C)C2CCCCC2)cc1)c1nc2ccc(OC)cc2s1,·,·,129,103,5,·,·,·
CSCC[C@H](NC(=O)[C@@H]1Cc2ccccc2CN1)C(=O)Nc1ccc2c(c1)OCO2,·,·,103,96,2,·,·,·
CSc1ccc(/C=C/C(=O)NC(=O)c2ccccc2O)cc1,0,0,116,128*,1,100,1,103
SMILES,ABCB1 block,ABCG2 inh,MEKK2 WT-MEK5,MEKK3 PB1 HTS,MEKK2 mut-MEK5,MEKK2wt confirm,MEKK2mut confirm,MEKK3-MEK5 inh
O=CNCC(=O)NC1CCCCCC1,0,-5,84,79*[inhibitor],-7,97,-6,100
Nc1nnc(-c2cc3ccccc3oc2=O)s1,0,4,105,104,5,·,·,·
CCN(CC)c1cc(C)c(C#N)c2nc3ccccc3n12,·,·,93,88,2,·,·,·
COc1ccc2[nH]cc(/C=C/c3cc[n+](C)cc3)c2c1,·,·,110,103,0,·,·,·
CC(C)Oc1ccc(C(=O)Nc2c3c(nn2C(C)(C)C)CS(=O)(=O)C3)cc1,·,·,97,99,2,·,·,·
Clc1nc(-c2cccnc2)nc2scc(-c3ccccc3)c12,-1,-11,94,95,-2,·,·,·
Cn1c(=O)[nH]c(=O)c2c1nc(Sc1ccccc1)n2CCc1ccccc1,1,2,99,100,5,·,·,·
CC(=O)Nc1ccc2nc(-c3ccc(Br)o3)[nH]c2c1,0,4,63*[inhibitor],66*[inhibitor],-3,104,9,104
Cc1nnc(NC(=O)c2ccc(F)c(S(=O)(=O)N3CCCCC3)c2)s1,·,·,96,99,-5,·,·,·
CCOC(=O)N/N=C(\C)c1ccc(C)c([N+](=O)[O-])c1,0,4,108,132*,1,97,-1,99
CC1=Nc2ccccc2/C1=C\c1nc(-c2ccc(F)cc2)oc1O,1,2,7.0*,9.0*[inhibitor],-10,94,-3,99
COc1ccc(S(=O)(=O)N2CCCCCC2)cc1NC(=O)Cc1cc(OC)c(OC)c(OC)c1,2,11,102,102,1,·,·,·
Cc1cccc(N2C(=O)C(Oc3ccc(Cl)cc3Cl)C2C(=O)O)c1C (configuration not stated),0,5,108,139*,1,108,10,104
